Values after ≈ are worked out from the molar mass of the structure shown.
Key:
[1] = tested on: Mycobacterium tuberculosis; test: Antimycobacterial activity against Mycobacterium tuberculosis H37Rv ATCC 27294 measured after 7 days by microplate alamar blue assay; assay type: functional; details: H37Rv ATCC 27294, 168 h
How it was run: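 Mtb H37Rv (ATCC 27294) grown in Middlebrook 7H12 broth; MIC read by Microplate Alamar Blue Assay (MABA).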

[2] = tested on: Mycobacterium tuberculosis; test: Antimycobacterial activity against drug-susceptible Mycobacterium tuberculosis clinical isolate; assay type: functional
How it was run: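 Clinical isolates coded 960 (drug-susceptible), 330 (MDR) and 431 (XDR); MIC reported in μM.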

[3] = tested on: Mycobacterium tuberculosis; test: Antimycobacterial activity against p-aminosalicyclic acid-resistant Mycobacterium tuberculosis ATCC 35821 by resazurin dye based fluorimetric method; assay type: functional
[4] = Cytotoxicity against African green monkey Vero cells assessed as cell viability at 0.01 ug/ml after 72 hrs by CCK8 assay (reference value: 100%); assay type: cell-based; details: chlorocebus sabaeus, read-out: Activity
How it was run: (§1)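 Vero cells exposed to 0.01–20 μg/mL compound; vehicle control 0.625% DMSO set as 100%. Result given as percent cell viability.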

[5] = Cytotoxicity against African green monkey Vero cells assessed as cell viability at 0.02 ug/ml after 72 hrs by CCK8 assay (reference value: 100%); assay type: cell-based; details: chlorocebus sabaeus, read-out: Activity; how it was run: as §1
[6] = Cytotoxicity against African green monkey Vero cells assessed as cell viability at 0.039 ug/ml after 72 hrs by CCK8 assay (reference value: 100%); assay type: cell-based; details: chlorocebus sabaeus, read-out: Activity; how it was run: as §1
[7] = Cytotoxicity against African green monkey Vero cells assessed as cell viability at 0.078 ug/ml after 72 hrs by CCK8 assay (reference value: 100%); assay type: cell-based; details: chlorocebus sabaeus, read-out: Activity; how it was run: as §1
[8] = Cytotoxicity against African green monkey Vero cells assessed as cell viability at 0.156 ug/ml after 72 hrs by CCK8 assay (reference value: 100%); assay type: cell-based; details: chlorocebus sabaeus, read-out: Activity; how it was run: as §1
[9] = Cytotoxicity against African green monkey Vero cells assessed as cell viability at 0.312 ug/ml after 72 hrs by CCK8 assay (reference value: 100%); assay type: cell-based; details: chlorocebus sabaeus, read-out: Activity; how it was run: as §1
[10] = Cytotoxicity against African green monkey Vero cells assessed as cell viability at 0.625 ug/ml after 72 hrs by CCK8 assay (reference value: 100%); assay type: cell-based; details: chlorocebus sabaeus, read-out: Activity; how it was run: as §1
[11] = Cytotoxicity against African green monkey Vero cells assessed as cell viability at 1.25 ug/ml after 72 hrs by CCK8 assay (reference value: 100%); assay type: cell-based; details: chlorocebus sabaeus, read-out: Activity; how it was run: as §1
[12] = Cytotoxicity against African green monkey Vero cells assessed as cell viability at 2.5 ug/ml after 72 hrs by CCK8 assay (reference value: 100%); assay type: cell-based; details: chlorocebus sabaeus, read-out: Activity; how it was run: as §1
[13] = Cytotoxicity against African green monkey Vero cells assessed as cell viability at 5 ug/ml after 72 hrs by CCK8 assay (reference value: 100%); assay type: cell-based; details: chlorocebus sabaeus, read-out: Activity; how it was run: as §1
[14] = Cytotoxicity against African green monkey Vero cells assessed as cell viability at 10 ug/ml after 72 hrs by CCK8 assay (reference value: 100%); assay type: cell-based; details: chlorocebus sabaeus, read-out: Activity; how it was run: as §1
[15] = Cytotoxicity against African green monkey Vero cells assessed as cell viability at 20 ug/ml after 72 hrs by CCK8 assay (reference value: 100%); assay type: cell-based; details: chlorocebus sabaeus, read-out: Activity; how it was run: as §1
[16] = Stability in human liver microsomes assessed as parent compound remaining after 15 mins by LC-MS/MS analysis; assay type: ADME, microsome; details: read-out: Stability
How it was run: (§2)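 Compound incubated with human liver microsomes; percent remaining measured at 15, 30 and 60 min, relative to the amount at 0 min taken as 100%.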

[17] = Stability in human liver microsomes assessed as parent compound remaining after 30 mins by LC-MS/MS analysis; assay type: ADME, microsome; details: read-out: Stability; how it was run: as §2
[18] = Stability in human liver microsomes assessed as parent compound remaining after 60 mins by LC-MS/MS analysis; assay type: ADME, microsome; details: read-out: Stability; how it was run: as §2

SMILES: O=C(N/N=C/c1ccc(CSc2nc3ccccc3o2)cc1)c1ccncc1
- MIC [1]: 0.24 µM (≈ 0.0932 µg/mL)
- MIC [2]: 0.2 µM (≈ 0.0777 µg/mL)
- MIC [3]: 0.312 µg/mL (≈ 0.803 µM)
- viability at 72 h, 0.01 ug/ml [4]: 127%
- viability at 72 h, 0.02 ug/ml [5]: 127%
- viability at 72 h, 0.039 ug/ml [6]: 127%
- viability at 72 h, 0.078 ug/ml [7]: 119%
- viability at 72 h, 0.156 ug/ml [8]: 122%
- viability at 72 h, 0.312 ug/ml [9]: 120%
- viability at 72 h, 0.625 ug/ml [10]: 118%
- viability at 72 h, 1.25 ug/ml [11]: 123%
- viability at 72 h, 2.5 ug/ml [12]: 123%
- viability at 72 h, 5 ug/ml [13]: 123%
- viability at 72 h, 10 ug/ml [14]: 130%
- viability at 72 h, 20 ug/ml [15]: 109%
- remaining at 0.25 h [16]: 90.1%
- remaining at 0.5 h [17]: 76.5%
- remaining at 1 h [18]: 66.6%

SMILES: O=C(N/N=C/c1ccc(CSc2nc3ccccc3[nH]2)cc1)c1ccncc1
- MIC [1]: 0.23 µM (≈ 0.0891 µg/mL)
- MIC [2]: 0.2 µM (≈ 0.0775 µg/mL)
- MIC [3]: 0.312 µg/mL (≈ 0.805 µM)
- viability at 72 h, 0.01 ug/ml [4]: 119%
- viability at 72 h, 0.02 ug/ml [5]: 116%
- viability at 72 h, 0.039 ug/ml [6]: 115%
- viability at 72 h, 0.078 ug/ml [7]: 116%
- viability at 72 h, 0.156 ug/ml [8]: 115%
- viability at 72 h, 0.312 ug/ml [9]: 111%
- viability at 72 h, 0.625 ug/ml [10]: 112%
- viability at 72 h, 1.25 ug/ml [11]: 119%
- viability at 72 h, 2.5 ug/ml [12]: 114%
- viability at 72 h, 5 ug/ml [13]: 113%
- viability at 72 h, 10 ug/ml [14]: 107%
- viability at 72 h, 20 ug/ml [15]: 107%
- remaining at 0.25 h [16]: 76.5%
- remaining at 0.5 h [17]: 62%
- remaining at 1 h [18]: 44.6%

SMILES: CN[C@@H]1[C@H](O[C@H]2[C@H](O[C@H]3[C@H](O)[C@@H](O)[C@H](N=C(N)N)[C@@H](O)[C@@H]3N=C(N)N)O[C@@H](C)[C@]2(O)C=O)O[C@@H](CO)[C@H](O)[C@H]1O [STREPTOMYCIN]
- MIC [1]: 0.48 µM (≈ 0.279 µg/mL)

SMILES: NNC(=O)c1ccncc1 [ISONIAZID]
- MIC [1]: 0.81 µM (≈ 0.111 µg/mL)
- MIC [2]: 0.5 µM (≈ 0.0686 µg/mL)

SMILES: O=C(NCc1ccc(CSc2nc3ccccc3o2)cc1)c1ccncc1
- MIC [1]: 0.9 µM (≈ 0.338 µg/mL)
- MIC [2]: 16 µM (≈ 6.01 µg/mL)

SMILES: O=C(NCc1ccc(CSc2nc3ccccc3[nH]2)cc1)c1ccncc1
- MIC [1]: 120 µM (≈ 45.1 µg/mL)

SMILES: O=C(N/N=C/c1ccc(CSc2nc3ccccc3[nH]2)cc1)c1cccnc1
- MIC [1]: 114 µM (≈ 44.3 µg/mL)

SMILES: O=C(NCc1ccc(CSc2nc3ccccc3[nH]2)cc1)c1cccnc1
- MIC [1]: 60.3 µM (≈ 22.6 µg/mL)

SMILES: O=C(N/N=C/c1ccc(CSc2nc3ccccc3s2)cc1)c1cccnc1
- MIC [1]: > 128 µM

SMILES: O=C(NCc1ccc(CSc2nc3ccccc3s2)cc1)c1cccnc1
- MIC [1]: > 128 µM

SMILES: COc1c(N2C[C@@H]3CCCN[C@@H]3C2)c(F)cc2c(=O)c(C(=O)O)cn(C3CC3)c12 [MOXIFLOXACIN]
- MIC [1]: 0.5 µM (≈ 0.201 µg/mL)

SMILES: O=C(N/N=C/c1ccc(CSc2nc3ccccc3o2)cc1)c1cccnc1
- MIC [1]: 24.8 µM (≈ 9.63 µg/mL)

SMILES: O=C(NCc1ccc(CSc2nc3ccccc3s2)cc1)c1ccncc1
- MIC [1]: > 128 µM

SMILES: CO[C@H]1/C=C/O[C@@]2(C)Oc3c(C)c(O)c4c(O)c(c(/C=N/N5CCN(C)CC5)c(O)c4c3C2=O)NC(=O)/C(C)=C\C=C\[C@H](C)[C@H](O)[C@@H](C)[C@@H](O)[C@@H](C)[C@H](OC(C)=O)[C@@H]1C [RIFAMPIN]
- MIC [1]: 0.08 µM (≈ 0.0658 µg/mL)
- MIC [2]: 0.07 µM (≈ 0.0576 µg/mL)

SMILES: O=C(NCc1ccc(CSc2nc3ccccc3o2)cc1)c1cccnc1
- MIC [1]: 58.2 µM (≈ 21.9 µg/mL)

SMILES: O=C(N/N=C/c1ccc(CSc2nc3ccccc3s2)cc1)c1ccncc1
- MIC [1]: 0.24 µM (≈ 0.0971 µg/mL)
- MIC [2]: 0.2 µM (≈ 0.0809 µg/mL)
- MIC [3]: 0.625 µg/mL (≈ 1.55 µM)
- viability at 72 h, 0.01 ug/ml [4]: 97%
- viability at 72 h, 0.02 ug/ml [5]: 103%
- viability at 72 h, 0.039 ug/ml [6]: 99%
- viability at 72 h, 0.078 ug/ml [7]: 99%
- viability at 72 h, 0.156 ug/ml [8]: 97%
- viability at 72 h, 0.312 ug/ml [9]: 98%
- viability at 72 h, 0.625 ug/ml [10]: 94%
- viability at 72 h, 1.25 ug/ml [11]: 103%
- viability at 72 h, 2.5 ug/ml [12]: 101%
- viability at 72 h, 5 ug/ml [13]: 103%
- viability at 72 h, 10 ug/ml [14]: 96%
- viability at 72 h, 20 ug/ml [15]: 91%
- remaining at 0.25 h [16]: 76.3%
- remaining at 0.5 h [17]: 57.2%
- remaining at 1 h [18]: 34%

SMILES: COc1cc(/C=N/NC(=O)c2ccncc2)ccc1O [FTIVAZIDE]
- MIC [2]: 0.25 µM (≈ 0.0678 µg/mL)
- MIC [3]: 0.312 µg/mL (≈ 1.15 µM)
- viability at 72 h, 0.01 ug/ml [4]: 95%
- viability at 72 h, 0.02 ug/ml [5]: 105%
- viability at 72 h, 0.078 ug/ml [7]: 114%
- viability at 72 h, 0.156 ug/ml [8]: 96%
- viability at 72 h, 0.312 ug/ml [9]: 103%
- viability at 72 h, 0.625 ug/ml [10]: 100%
- viability at 72 h, 1.25 ug/ml [11]: 105%
- viability at 72 h, 2.5 ug/ml [12]: 110%
- viability at 72 h, 5 ug/ml [13]: 100%
- viability at 72 h, 10 ug/ml [14]: 95%
- viability at 72 h, 20 ug/ml [15]: 90%

SMILES: O=[N+]([O-])c1cn2c(n1)OC[C@@H](OCc1ccc(OC(F)(F)F)cc1)C2 [PRETOMANID]
- MIC [1]: 0.44 µM (≈ 0.158 µg/mL)
